Tests used:
[1] = target: T1, 5-hydroxytryptamine receptor 1A (Mus musculus, UniProt Q64264); assay: Inhibitory activity towards 5-hydroxytryptamine 1A receptor by the displacement of [3H]8-OH-DPAT in mouse hippocampus; type: tissue-based
T1 sequence (Q64264 whole entry): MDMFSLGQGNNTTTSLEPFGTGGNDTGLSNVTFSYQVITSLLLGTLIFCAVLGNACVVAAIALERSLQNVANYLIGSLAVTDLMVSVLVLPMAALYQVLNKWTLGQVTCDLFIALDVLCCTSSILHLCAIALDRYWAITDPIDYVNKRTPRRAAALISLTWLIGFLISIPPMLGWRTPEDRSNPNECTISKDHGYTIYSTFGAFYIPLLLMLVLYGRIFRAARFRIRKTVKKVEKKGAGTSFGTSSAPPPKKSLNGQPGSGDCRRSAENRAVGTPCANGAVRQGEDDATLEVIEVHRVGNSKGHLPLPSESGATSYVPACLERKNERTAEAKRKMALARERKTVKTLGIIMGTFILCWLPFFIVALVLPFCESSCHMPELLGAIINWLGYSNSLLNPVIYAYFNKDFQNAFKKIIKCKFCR

[2] = target: T1, 5-hydroxytryptamine receptor 1A; assay: Binding affinity towards 5-hydroxytryptamine 1A receptor by the displacement of [3H]8-OH-DPAT in mouse hippocampus; type: tissue-based
How it was run: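 Membranes incubated in triplicate with 1.2 nM [3H]8-OH-DPAT plus varying analogue concentrations, 30 min at 23 °C, 0.5 mL final volume. Filtered on PEI-pretreated GF/B; scintillation counting. IC50 derived from seven-point inhibition curves.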

[3] = target: T2, Serotonin 2 (5-HT2) receptor (Mus musculus, UniProt Q02152+P34968+P35363); assay: Inhibitory activity towards 5-hydroxytryptamine 2 receptor by the displacement of [3H]ketanserin in mouse cerebral cortex; type: tissue-based
How it was run: (§1)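 BALB/cBy mouse cerebral cortex, homogenized in 0.25 M sucrose; 1000g supernatant pelleted at 35000g and washed in 50 mM Tris-HCl pH 7.4. Nonspecific binding defined with 1 μM methysergide. Filtration on GF/B, scintillation counting. IC50 from computer fit of seven-point curves, averaged over 2–5 determinations.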

[4] = target: T2, Serotonin 2 (5-HT2) receptor; assay: Binding affinity towards 5-hydroxytryptamine 2 receptor by the displacement of [3H]-ketanserin in mouse cerebral cortex; type: tissue-based; how it was run: as §1
[5] = target: T3, 5-hydroxytryptamine receptor 1A (Mus musculus) (UniProt Q64264); assay: Hill number was determined for inhibition of [3H]8-OH-DPAT binding to 5-hydroxytryptamine 1A receptor in mouse hippocampus; type: tissue-based
T3 sequence (whole entry): T1 sequence (Q64264 whole entry)

[6] = target: Serotonin 2 (5-HT2) receptor (Mus musculus) (UniProt Q02152+P34968+P35363); assay: Hill number was determined for inhibition of [3H]ketanserin binding to 5-hydroxytryptamine 2 receptor in mouse cerebral cortex; type: tissue-based
Chain of Serotonin 2 (5-HT2) receptor (Mus musculus) (P34968 whole entry, looked up): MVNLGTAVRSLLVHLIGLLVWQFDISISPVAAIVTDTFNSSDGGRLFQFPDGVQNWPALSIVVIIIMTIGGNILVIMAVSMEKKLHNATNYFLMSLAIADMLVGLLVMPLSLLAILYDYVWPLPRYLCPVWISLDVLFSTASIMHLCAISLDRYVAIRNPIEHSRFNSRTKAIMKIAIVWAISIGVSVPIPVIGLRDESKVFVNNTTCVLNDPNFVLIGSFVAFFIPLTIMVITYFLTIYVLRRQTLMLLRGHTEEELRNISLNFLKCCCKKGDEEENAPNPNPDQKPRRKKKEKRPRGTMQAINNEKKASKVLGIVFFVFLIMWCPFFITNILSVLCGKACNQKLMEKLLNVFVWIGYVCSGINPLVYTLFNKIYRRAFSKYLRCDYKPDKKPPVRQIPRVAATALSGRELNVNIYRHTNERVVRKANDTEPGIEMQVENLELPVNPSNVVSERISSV
Chain of Serotonin 2 (5-HT2) receptor (Mus musculus) (P35363 whole entry, looked up): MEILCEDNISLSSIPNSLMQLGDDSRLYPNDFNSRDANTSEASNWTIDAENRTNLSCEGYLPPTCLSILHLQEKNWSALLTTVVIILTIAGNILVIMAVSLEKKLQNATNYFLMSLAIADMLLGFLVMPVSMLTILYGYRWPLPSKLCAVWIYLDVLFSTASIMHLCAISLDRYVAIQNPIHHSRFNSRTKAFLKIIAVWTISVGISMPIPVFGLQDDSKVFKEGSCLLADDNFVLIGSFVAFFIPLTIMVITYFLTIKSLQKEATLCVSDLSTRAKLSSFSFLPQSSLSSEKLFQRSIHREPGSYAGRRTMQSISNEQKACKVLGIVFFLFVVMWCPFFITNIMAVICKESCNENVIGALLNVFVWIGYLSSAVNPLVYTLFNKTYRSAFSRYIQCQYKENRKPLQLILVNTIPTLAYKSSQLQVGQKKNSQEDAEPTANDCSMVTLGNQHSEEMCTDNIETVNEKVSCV
Chain of Serotonin 2 (5-HT2) receptor (Mus musculus) (Q02152 whole entry, looked up): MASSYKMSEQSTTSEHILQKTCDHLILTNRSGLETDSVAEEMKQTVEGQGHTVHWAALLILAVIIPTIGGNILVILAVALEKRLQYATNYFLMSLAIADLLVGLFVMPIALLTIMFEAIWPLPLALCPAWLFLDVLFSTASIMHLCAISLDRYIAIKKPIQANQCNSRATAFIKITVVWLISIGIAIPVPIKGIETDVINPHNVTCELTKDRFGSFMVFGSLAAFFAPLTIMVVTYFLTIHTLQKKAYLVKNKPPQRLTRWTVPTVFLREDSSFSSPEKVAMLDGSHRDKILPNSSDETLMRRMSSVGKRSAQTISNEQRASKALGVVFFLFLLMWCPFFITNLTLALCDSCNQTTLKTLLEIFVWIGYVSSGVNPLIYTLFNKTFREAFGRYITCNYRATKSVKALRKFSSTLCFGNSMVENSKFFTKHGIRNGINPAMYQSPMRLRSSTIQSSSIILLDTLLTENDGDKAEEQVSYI
How it was run: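 Hill numbers taken from seven-point inhibition curves of 0.15 nM [3H]ketanserin binding to washed mouse cortical membranes in 50 mM Tris-HCl pH 7.4, incubated 15 min at 37 °C. Nonspecific binding set with 1 μM methysergide; bound radioligand collected by filtration and counted.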

[7] = target: T3, 5-hydroxytryptamine receptor 1A (Mus musculus); details: Hippocampus
Mus musculus [8] = species on record: Mus musculus; assay: Hill number was determined for inhibition of [3H]ketanserin binding in mouse cerebral cortex; type: tissue-based
How it was run: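 Cerebral cortex from adult BALB/cBy mice was homogenised in ice-cold 0.25 M sucrose pH 7.4. The 1000g supernatant was washed at 35000g in 50 mM Tris-HCl pH 7.4. Triplicate incubations ran 15 min at 37 °C with 0.15 nM [3H]ketanserin and varying analogue concentrations, final 2 mL. Nonspecific binding was set with 1 μM methysergide, and bound ligand was filtered on GF/B and counted by scintillation. Inhibition curves had seven points.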

Mus musculus [9] = species on record: Mus musculus; assay: Hill number was determined for inhibition of [3H]8-OH-DPAT binding in mouse hippocampus; type: functional
How it was run: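 Triplicate incubations ran 30 min at 23 °C with 1.2 nM [3H]8-OH-DPAT over varying analogue concentrations, followed by filtration on polyethylenimine-treated GF/B filters and scintillation counting. Inhibition curves had seven points.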

SMILES | IC50 [1] [µM] | Ki [2] [µM] | IC50 [3] [µM] | Ki [4] [µM] | Hill coefficient [5] | Hill coefficient [6] | further results
O=C1CC2CCC1C(N1CCCCC1)C2c1c[nH]c2ccccc12 (stereo in doubt; 10b) [listing 1 of 2 here] | 160 | 115 | 84 | 61 |  |  | 
C1=CC2CCC1C(c1c[nH]c3ccccc13)C2N1CCCCC1 (stereo in doubt; 13b) [listing 1 of 2 here] |  |  |  |  | 0.69 | 0.9 | 
O=C1CC2CCC1C(N1CCCCC1)C2c1c[nH]c2ccccc12 (stereo in doubt; 10a) [listing 1 of 2 here] | 86 | 61 | 5 | 4 |  |  | 
O=C1CC2CCC1C(N1CCCC1)C2c1c[nH]c2ccccc12 (stereo in doubt; 9a) [listing 1 of 2 here] |  |  |  |  |  | 0.9 | Hill coefficient [7]: 0.95
C1=CC2CCC1C(c1c[nH]c3ccccc13)C2N1CCCC1 (stereo in doubt; 12a) [listing 1 of 2 here] |  |  |  |  | 0.95 | 1 | 
C1=CC2CCC1C(c1c[nH]c3ccccc13)C2N1CCCC1 (stereo in doubt; 12b) [listing 1 of 2 here] |  |  |  |  | 0.61 | 0.9 | 
C1=CC2CCC1C(c1c[nH]c3ccccc13)C2N1CCCCC1 (stereo in doubt; 13a) [listing 1 of 2 here] |  |  |  |  | 0.93 | 1 | 
O=C1CC2CCC1C(N1CCCCC1)C2c1c[nH]c2ccccc12 (stereo in doubt; 10b) [listing 2 of 2 here] |  |  |  |  | 0.88 | 0.9 | 
O=C1CC2CCC1C(N1CCCC1)C2c1c[nH]c2ccccc12 (stereo in doubt; 9a) [listing 2 of 2 here] | 46 | 32 | 32 | 23 |  |  | 
C1=CC2CCC1C(c1c[nH]c3ccccc13)C2N1CCCC1 (stereo in doubt; 12b) [listing 2 of 2 here] | 47 |  | 24 | 17 |  |  | 
C1=CC2CCC1C(c1c[nH]c3ccccc13)C2N1CCCCC1 (stereo in doubt; 13b) [listing 2 of 2 here] | 89 |  | 13 | 9 |  |  | 
O=C1CC2CCC1C(N1CCCCC1)C2c1ccccc1 (stereo not drawn) | 358 | 274 | 181 | 132 | 0.89 | 1.2 | 
O=C1CC2CCC1C(N1CCCC1)C2c1c[nH]c2ccccc12 (stereo in doubt; 9b) [listing 1 of 2 here] | 53 |  | 96 | 70 |  |  | 
C1=CC2CCC1C(c1c[nH]c3ccccc13)C2N1CCCC1 (stereo in doubt; 12a) [listing 2 of 2 here] | 12 | 8.5 | 19 | 14 |  |  | 
O=C1CC2CCC1C(N1CCCC1)C2c1c[nH]c2ccccc12 (stereo in doubt; 9b) [listing 2 of 2 here] |  |  |  |  | 0.47 | 1 | 
NCCc1c[nH]c2ccc(O)cc12 [SEROTONIN] |  |  |  |  |  |  | Hill coefficient (Mus musculus [8]): 0.85; Hill coefficient (Mus musculus [9]): 0.75
C1=CC2CCC1C(c1c[nH]c3ccccc13)C2N1CCCCC1 (stereo in doubt; 13a) [listing 2 of 2 here] | 18 | 13.5 | 10 | 8 |  |  | 
O=C1CC2CCC1C(N1CCCCC1)C2c1c[nH]c2ccccc12 (stereo in doubt; 10a) [listing 2 of 2 here] |  |  |  |  | 1.2 | 1 | 

Reference: ChEMBL document CHEMBL1124958 (J Med Chem, 1990)
